From ChEMBL document CHEMBL3102754, “3D-QSAR study of adamantyl N-benzylbenzamides as melanogenesis inhibitors” (Bioorg Med Chem Lett, 2014)

System: B16
Assay: Antimelanogenic activity in mouse B16 cells after 4 days by spectrophotometry
Format: functional, cell-based
Details: B16, 96 h
Outline: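 Cells seeded at 2 × 10^5 cells/mL and treated in triplicate, with medium changed daily. After 4 d of culture, cells lysed in 1 N NaOH and crude extract transferred for melanin content reading.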

IC50	SMILES
1.4 µM	COc1ccc(C(=O)NCc2ccc(O)cc2O)cc1C12CC3CC(CC(C3)C1)C2
3.14 µM	COc1ccc(OC)c(CNC(=O)c2ccc(OC)c(C34CC5CC(CC(C5)C3)C4)c2)c1
4.1 µM	COc1ccc(OC)c(CNC(=O)c2cc(C34CC5CC(CC(C5)C3)C4)c(O)cc2O)c1
5.41 µM	COc1ccc(OC)c(CNC(=O)c2ccc(O)c(C34CC5CC(CC(C5)C3)C4)c2)c1
75 µM	O=C(NCCc1ccc(O)c(O)c1)c1ccc(O)cc1
5 µM	COc1ccc(CNC(=O)c2ccc(OC)c(C34CC5CC(CC(C5)C3)C4)c2)cc1OC
2.57 µM	COc1cc(CNC(=O)c2cc(C34CC5CC(CC(C5)C3)C4)c(O)cc2O)cc(OC)c1
55 µM	O=C(NCc1ccc(O)c(O)c1)c1ccc(O)cc1
2.09 µM	O=C(NCCc1ccc(O)c(O)c1)c1ccc(O)c(C23CC4CC(CC(C4)C2)C3)c1
4.33 µM	O=C(NCCc1ccc(O)c(O)c1)c1cc(C23CC4CC(CC(C4)C2)C3)c(O)cc1O
1.23 µM	O=C(NCc1ccc(O)cc1)c1cc(C23CC4CC(CC(C4)C2)C3)c(O)cc1O
3.81 µM	COc1ccc(CNC(=O)c2cc(C34CC5CC(CC(C5)C3)C4)c(O)cc2O)cc1OC
1.29 µM	COc1cc(O)c(C(=O)NCc2ccc(O)c(O)c2)cc1C12CC3CC(CC(C3)C1)C2
0.899 µM	O=C(NCc1ccc(O)cc1O)c1ccc(O)c(C23CC4CC(CC(C4)C2)C3)c1
1.2 µM	O=C(NCc1ccc(O)cc1O)c1cc(C23CC4CC(CC(C4)C2)C3)c(O)cc1O
5.02 µM	COc1cc(CNC(=O)c2ccc(OC)c(C34CC5CC(CC(C5)C3)C4)c2)cc(OC)c1
24.2 µM	O=C(NCc1cc(O)ccc1O)c1ccc(O)cc1O
4.08 µM	COc1ccc(CCNC(=O)c2cc(C34CC5CC(CC(C5)C3)C4)c(O)cc2O)cc1OC
5 µM	COc1ccc(C(=O)NCCc2ccc(O)cc2)c(O)c1
5.71 µM	COc1ccc(CNC(=O)c2cc(C34CC5CC(CC(C5)C3)C4)c(O)cc2O)c(O)c1
2.33 µM	COc1ccc(C(=O)NCCc2ccc(O)c(O)c2)cc1C12CC3CC(CC(C3)C1)C2
4.44 µM	COc1cc(CNC(=O)c2ccc(O)c(C34CC5CC(CC(C5)C3)C4)c2)cc(OC)c1

IC50	SMILES
2.23 µM	COc1ccc(C(=O)NCc2ccc(O)c(O)c2)cc1C12CC3CC(CC(C3)C1)C2
3.86 µM	COc1ccc(CNC(=O)c2ccc(O)c(C34CC5CC(CC(C5)C3)C4)c2)cc1OC
27 µM	COc1ccc(C(=O)NCCc2ccc(O)cc2)c(OC)c1
1.2 µM	COc1cc(OC)c(C23CC4CC(CC(C4)C2)C3)cc1C(=O)NCCc1ccc(O)cc1
1.92 µM	COc1cc(O)c(C(=O)NCCc2ccc(O)cc2)cc1C12CC3CC(CC(C3)C1)C2
2.31 µM	COc1ccccc1CNC(=O)c1cc(C23CC4CC(CC(C4)C2)C3)c(O)cc1O
4.5 µM	COc1ccc(CCNC(=O)c2ccc(OC)c(C34CC5CC(CC(C5)C3)C4)c2)cc1OC
0.729 µM	O=C(NCc1cc(O)ccc1O)c1cc(C23CC4CC(CC(C4)C2)C3)c(O)cc1O
8 µM	COc1ccc(C(=O)NCc2ccc(O)c(O)c2)c(O)c1
10 µM	COc1ccc(C(=O)NCc2ccc(O)c(O)c2)cc1
3.41 µM	COc1ccc(C(=O)NCCc2ccc(O)cc2)cc1C12CC3CC(CC(C3)C1)C2
1.25 µM	COc1cc(O)c(C(=O)NCCc2ccc(O)c(O)c2)cc1C12CC3CC(CC(C3)C1)C2
2.94 µM	COc1cc(CNC(=O)c2cc(C34CC5CC(CC(C5)C3)C4)c(O)cc2O)cc(OC)c1OC
11 µM	COc1ccc(C(=O)NCCc2ccc(O)c(O)c2)c(OC)c1
8.99 µM	COc1ccc(C(=O)NCc2ccc(O)c(O)c2)c(OC)c1
1.1 µM	O=C(NCCc1ccc(O)cc1)c1cc(C23CC4CC(CC(C4)C2)C3)c(O)cc1O
8 µM	O=C(NCc1ccc(O)c(O)c1)c1ccc(O)cc1O
2.5 µM	O=C(NCc1ccc(O)c(O)c1)c1cc(C23CC4CC(CC(C4)C2)C3)c(O)cc1O
3.69 µM	COc1ccc(CNC(=O)c2cc(C34CC5CC(CC(C5)C3)C4)c(O)cc2O)c(OC)c1
23 µM	COc1ccc(C(=O)NCCc2ccc(O)c(O)c2)cc1
2.57 µM	O=C(NCc1ccc(O)c(O)c1)c1ccc(O)c(C23CC4CC(CC(C4)C2)C3)c1
